Compounds with a hit are over-represented: about 3.5% of the library has one in this group of screens.
MrgX1 PAM – human MrgX1 positive allosteric modulation, primary screen; Q96LB2; MrgX1-HEK293, Fluo-4 calcium flux, FDSS; stronger effect = higher value; B-score at 10 µM; 310,000 compounds, 0.63% hits; AID 588675;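 active means plate-corrected calcium response at least 3 library SD above typical, normal starting fluorescence, not activating the receptor alone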;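 further: compound read alongside a low EC10 to EC30 dose of BAM8-22 agonist; peak minus trough fluorescence over baseline measured at the second addition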
Target sequence (Q96LB2 whole entry, looked up): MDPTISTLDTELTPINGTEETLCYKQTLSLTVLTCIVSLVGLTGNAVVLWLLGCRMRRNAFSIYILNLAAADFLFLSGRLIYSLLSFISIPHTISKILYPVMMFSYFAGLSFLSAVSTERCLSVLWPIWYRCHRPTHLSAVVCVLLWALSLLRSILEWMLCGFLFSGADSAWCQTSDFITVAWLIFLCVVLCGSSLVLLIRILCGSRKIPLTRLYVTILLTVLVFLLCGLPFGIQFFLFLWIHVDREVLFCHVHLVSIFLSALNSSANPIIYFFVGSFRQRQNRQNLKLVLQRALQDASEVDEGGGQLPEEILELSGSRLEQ
MrgX1 agonist – activates human MrgX1 receptor signaling. MrgX1-HEK293 cells, Fluo-4 calcium fluorescence, agonist mode; stronger effect = higher value. Q96LB2. 310,000 compounds, 0.44% hits. B-score at 10 µM;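 active means calcium response B-score plate-corrected fluorescence ratio at least 3 library SD, with starting fluorescence B-score inside 5 SD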
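times = overnight plating, then 30 min 37 °C plus 30 min room-temperature dye loading | assay system = stable human MrgX1 HEK293 cell line | input = fifteen thousand cells per well | signal = kinetic calcium dye fluorescence, Fluo-4 NW | dosing = compound delivered in addition one of three | read-out = B-scored fluorescence response ratio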
MrgX1 antag – human MrgX1 receptor antagonism, primary screen. Q96LB2. MRGX1-HEK293 calcium flux, Fluo-4, BAM8-22 antagonism; stronger effect = lower value. B-score at 10 µM. 310,000 compounds, 1.3% hits;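 active means calcium-response B-score plate-corrected more than 3 library SD below zero, starting fluorescence within 5 deviations, no agonist response on first addition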;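 further: peak minus trough fluorescence over baseline after final BAM8-22 challenge near maximal dose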
RGS4 act – RGS4 potentiation or activation; HEK293 M3R/inducible RGS4, carbachol calcium flux Fluo4; stronger effect = lower value; B-score at 10 µM; 310,000 compounds, 0.92% hits; AID 463111;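 active means B-score of the integrated calcium signal more than 4 SD below the library mean, with starting fluorescence not abnormally high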;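 further: negative B-score means reduced calcium response which marks RGS4 activation or potentiation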
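test system = M3R-expressing HEK293 line, RGS4 induced by doxycycline | probe or stimulus = carbachol at ECmax as muscarinic agonist stimulus | timing = dye loading 30 min 37 °C, buffer rest 30 min RT | signal = calcium dye Fluo4 fluorescence | evaluation = B score from integrated fluorescence ratio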
RGS4 inh – inhibitors of human RGS4 | P49798 | HEK293 M3R/RGS4 inducible, Fluo-4 calcium flux; stronger effect = higher value; triggered by carbachol at its EC20 | B-score at 10 µM | 310,000 compounds, 0.45% hits;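 active means B-score, a plate-corrected calcium signal, over three deviations above library mean, with baseline fluorescence within five deviations of library mean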;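 further: RGS4 expression induced by doxycycline in cells with stable M3 receptor; B-score is computed from the integrated fluorescence ratio over baseline after carbachol; higher B-score means a larger calcium signal and so more RGS4 inhibition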
Target sequence (P49798 whole entry, looked up): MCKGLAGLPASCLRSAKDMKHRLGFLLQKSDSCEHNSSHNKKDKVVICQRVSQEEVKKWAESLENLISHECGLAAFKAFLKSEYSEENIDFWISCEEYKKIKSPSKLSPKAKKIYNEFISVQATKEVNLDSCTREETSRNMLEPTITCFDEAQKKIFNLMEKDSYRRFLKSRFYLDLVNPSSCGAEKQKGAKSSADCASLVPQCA
Hits are given with their value; - = inactive; . = no result shown.

SMILES	MrgX1 PAM	MrgX1 agonist	MrgX1 antag	RGS4 act	RGS4 inh
O=C(Nc1ccc2nccnc2c1)Nc1ccccc1Cl	-	-	-	-	-
COCCNC(=O)c1ccc2c(c1)ncn2-c1cccc(C)c1	-	-	-	-	-
Cc1nnc(SCC(=O)Nc2c(Cl)cccc2Cl)n(N)c1=O	-	-	-	-	-
COC(=O)[C@H](Cc1ccccc1)NC(=O)NCc1ccc(C)cc1	-	-	-	-	-
COc1ccc(NC(=O)NC2(C(=O)N3CCN(C)CC3)CCCCC2)cc1	-	-	-	-	-
CN(C)c1ccc(/C=C/c2cc[n+](C)cc2)cc1	-	37	-	-	-
COc1cc([N+](=O)[O-])ccc1NC(=O)CN1CCN(C(=O)c2ccco2)CC1	-	-	-4.74	-	-
COc1ccc(O)c(CN2CCC(n3nccc3NC(=O)c3ccccc3Cl)CC2)c1	-	-	-	-	-
CCCn1nnnc1SCC(=O)NCc1ccccc1	-	-	-	-	-
CCCC(=O)Nc1c2c(nn1-c1ccccc1)CSC2	-	-	-	-	-
COc1cccc(C2C(C(=O)OCc3ccccc3)=C(C)Nc3ncnn32)c1OC (stereo unspecified)	-	-	-	-	-
CC1CCN(c2nc(CN3CCCCC3)nc3scc(-c4ccccc4)c23)CC1	-	-	-	-7.36	-
CN(C)c1ccc(/C=N/N=C(N)N)cc1[N+](=O)[O-]	-	36.7	-	-	-
Cc1c(CCOC(=O)c2ccccc2)sc[n+]1CC(=O)c1ccc(Br)cc1	-	-	-	-7.9	-
Cc1ccc(S(=O)(=O)CCC(=O)NCCc2ccc(Cl)cc2)cc1	-	-	-	-	-
Cc1ccc(SCc2nc3ncccn3c2Br)cc1	-	-	-	-7.6	-
CC(C)c1ccccc1OCCCCCN1CCOCC1	-	-	-	-7.4	-
Cc1ccc(C)c(NC(=S)NC(NC(=O)Cc2cccc3ccccc23)C(Cl)(Cl)Cl)c1 (stereo unspecified)	-	-	-9.09	-	-
COc1cc(C(=O)CCN2CCC(c3ccccc3)C2)cc(OC)c1OC (stereo unspecified)	-	-	-	-	-
Cc1ccc(CNC(=O)Cc2ccc(-c3ccccc3)cc2)cc1	-	-	-	-	-
CCN1CCN(C(=O)C2CCN(Cc3nc(-c4cccc(Cl)c4)oc3C)CC2)CC1	-	-	-	-	-
Cc1c(CCOC(=O)CC23CC4CC(CC(C4)C2)C3)sc[n+]1CC(=O)c1ccc(Br)cc1	-	-	-	-7.5	-
O=C(C1CCN(S(=O)(=O)c2ccccc2)CC1)N1CCN(Cc2ccccc2)CC1	-	-	-	-	-
O=C1S/C(=C\c2ccc(O)c([N+](=O)[O-])c2)C(=O)N1Cc1cccc([N+](=O)[O-])c1	-	-	-	-	-
COc1cc2nc(SCc3c(C)noc3C)n(CCC3=CCCCC3)c(=O)c2cc1OC	-	-	-	-8.2	-
SMILES	MrgX1 PAM	MrgX1 agonist	MrgX1 antag	RGS4 act	RGS4 inh
O=C(Nc1ccc([N+](=O)[O-])cc1)Nc1ccc(Cl)cc1F	-	-	-4.9	-	-
COc1ccc(C(=O)Cc2ccc3c(c2)OCO3)c(O)c1	-	-	-	-	-
CC1(C)Oc2ccc3ccc(=O)oc3c2/C(=C/Nc2ccccc2)C1=O	-	-	-	-	-
Cc1cc2oc(=O)cc(CN3CCOCC3)c2cc1C(C)C	-	-	-	-	-
CC[C@@H](C)[C@H](NC(=O)OC(C)(C)C)c1nnc(S(=O)(=O)Cc2cc(C)ccc2C)o1	7.07	-	-	-	-
CC(=O)NC(NC(=S)Nc1ccc(N=Nc2ccccc2C)cc1C)C(Cl)(Cl)Cl (stereo unspecified)	-	-	-4.6	-	-
CCNC(C(=O)c1c[nH]c2c(CC)cccc12)c1ccccc1 (stereo unspecified)	-	-	-	-	-
COc1ccc(C2C(C#N)=C(C)NC3=C2C(=O)c2ccccc23)cc1 (stereo unspecified)	-	-	-	-7.39	-
CCNC(=S)N/N=C(\C)c1ccc2c(c1)OCCO2	-	-	-6.5	-	-
CCSc1nnc(NC(=O)COc2ccccc2[N+](=O)[O-])s1	8.61	-	-	-	-
Cc1cc(C)c(Cn2cnc3ccccc32)c(C)c1	-	-	-	-	-
O=C(NC1=NCCS1)c1cc(-c2cccc(Br)c2)nc2ccccc12	-	-	-	-	-
COc1ccc(/C=N/Nc2cc(C)nc3ccc(OC)cc23)c(OC)c1	-	-	-	-7.7	-
Cc1ccc2c(c1)N(C)/C(=C/c1cccc[n+]1C)S2	-	-	-7.2	-7.3	-
CN(C(=O)c1cc(COc2ccc(F)cc2Cl)on1)C1CCCc2ccccc21 (stereo unspecified)	-	-	-	-7.19	-
O=C(/C=C/c1ccc(Cl)cc1)c1cccnc1	-	-	-	-	-
Cc1ccc(C)c(NC(=O)/C(C#N)=C/c2ccc(Sc3nncn3C)c([N+](=O)[O-])c2)c1	-	-	-	-	6.2
C=CCN(C(=O)CSc1nc2c(sc3ccccc32)c(=O)n1CCN(CC)CC)c1ccccc1	-	-	-	-	-
COc1ccc(N(CC(=O)NCc2ccco2)C(=O)CCC(=O)Nc2nccs2)cc1	-	-	-	-	-
CCOc1ccc2nc(COC(=O)c3cccc([N+](=O)[O-])c3)c(C(C)=O)[n+]([O-])c2c1	-	-	-	-	-
Cc1c(CCOC(=O)c2cc([N+](=O)[O-])cc([N+](=O)[O-])c2)sc[n+]1CC(=O)c1ccccc1	-	-	-	-	-
O=C(NCc1ccc2c(c1)OCO2)c1cc([N+](=O)[O-])ccc1N1CCCCC1	-	-	-	-7.4	-
COc1ccc(CN2C(=NC(=O)C3CCCCC3)SC3CS(=O)(=O)CC32)cc1 (stereo unspecified)	-	-	-	-	-
O=C1C2CC=CCC2C(=O)N1c1ccc(N2CCN(c3ccccn3)CC2)c([N+](=O)[O-])c1 (stereo unspecified)	-	-	-	-	-
Cc1c(NC(=O)COC(=O)CSc2ccc(C(N)=O)cc2[N+](=O)[O-])c(=O)n(-c2ccccc2)n1C	-	-	-	-	-
COC1=C(Nc2ccc(OC)cc2)C(=O)c2ccccc2C1=O	7.8	-	-	-	-
CCCCN1C(=O)C(=Nc2cccc3cnccc23)c2ccccc21	-	-	-	-	-

Screening data: PubChem BioAssay, Johns Hopkins Ion Channel Center
